Data from article PMC4077163 (Bioorganic & medicinal chemistry letters, 2014).
Square brackets hold non-standard residues; d marks the D form. Peptide text beside a SMILES is read from it. * marks the point of attachment. pY = N[C@@H](Cc1ccc(OP(=O)(O)O)cc1)C(=O)O; Hydrocinnamoyl = O=C(CCc1ccccc1)*; Ac6c = NC1(C(=O)O)CCCCC1; Cbz = O=C(OCc1ccccc1)*

Assays:
Grb2 SH2 domain [1] = target: T1, Grb2 SH2 domain (Homo sapiens, UniProt P62993); assay: Isothermal titration calorimetry; format: binding; conditions: for ΔG° / ΔH° / −TΔS°: ITC, 25 °C, HEPES (50 mM), NaCl (150 mM), pH 7.45 ± 0.05; for potency relative to indolyl compound 10: from ITC data of Table 1
Summary of the method: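 Tripeptide phosphotyrosine-analogue ligands were titrated against the Grb2 SH2 domain by ITC at 25 °C in 50 mM HEPES, 150 mM NaCl, pH 7.45 ± 0.05. Ka, ΔG°, ΔH° and ΔS° were taken from the titrations. Each ligand had three or more runs. The n value of each run was normalized by adjusting ligand concentration, then the runs were averaged.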

Grb2 SH2 domain [2] = target: T1, Grb2 SH2 domain; assay: Literature affinity; format: binding; conditions: ratio of literature IC50 values, more potent than 3

T1 sequence (P62993 60-152 limits assumed): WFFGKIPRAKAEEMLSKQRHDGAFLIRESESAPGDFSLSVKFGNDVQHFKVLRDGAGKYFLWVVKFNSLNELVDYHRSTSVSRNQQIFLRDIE

| Structure (SMILES) | Kd (Grb2 SH2 domain [1]) | ΔG° (Grb2 SH2 domain [1]) | ΔH° (Grb2 SH2 domain [1]) | −TΔS° (Grb2 SH2 domain [1]) | potency relative to indolyl compound 10 (Grb2 SH2 domain [1]) | potency relative to 3 (Grb2 SH2 domain [2]) |
| --- | --- | --- | --- | --- | --- | --- |
| CC(=O)N[C@@H](Cc1ccc(OP(=O)(O)O)cc1)C(=O)NC1(C(=O)N[C@@H](CC(N)=O)C(N)=O)CCCCC1 [Compound 7] (HELM PEPTIDE1{[ac].[O=C([C@H](Cc1ccc(OP(=O)(O)O)cc1)N[*:1])[*:2]].[O=C(C1(N[*:1])CCCCC1)[*:2]].N.[am]}$$$$V2.0) | 143 nM | -9.3 ± 0.1 kcal/mol | -8.5 ± 0.4 kcal/mol | -0.8 ± 0.4 kcal/mol |  |  |
| Cn1cc(CCC(=O)N[C@@H](Cc2ccc(OP(=O)(O)O)cc2)C(=O)NC2(C(=O)N[C@@H](CC(N)=O)C(N)=O)CCCCC2)c2ccccc21 [Compound 10] | 87.7 nM | -9.6 ± 0.1 kcal/mol | -10.0 ± 0.3 kcal/mol | +0.4 ± 0.1 kcal mol^−1 |  |  |
| NC(=O)C[C@H](NC(=O)C1(NC(=O)[C@H](Cc2ccc(OP(=O)(O)O)cc2)NC(=O)CCc2ccccc2)CCCCC1)C(N)=O [Compound 11] (Hydrocinnamoyl-[pY]-[Ac6c]-Asn-NH2) | 42.7 nM | -10.1 ± 0.1 kcal/mol | -9.5 ± 0.5 kcal/mol | -0.6 ± 0.1 kcal/mol | about two-fold more potent |  |
| NC(=O)C[C@H](NC(=O)C1(NC(=O)[C@H](Cc2ccc(OP(=O)(O)O)cc2)NC(=O)OCc2ccccc2)CCCCC1)C(N)=O [Compound 8] (Cbz-[pY]-[Ac6c]-Asn-NH2) | 154 nM | -9.3 ± 0.1 kcal/mol | -9.3 ± 0.3 kcal/mol | 0.0 ± 0.1 kcal/mol |  |  |
| NC(=O)C[C@H](NC(=O)C1(NC(=O)[C@H](Cc2ccc(OP(=O)(O)O)cc2)NC(=O)OCc2cccc(N)c2)CCCCC1)C(N)=O [Compound 9] | 114 nM | -9.5 ± 0.1 kcal/mol | -9.1 ± 0.5 kcal/mol | -0.4 ± 0.3 kcal/mol |  | about 65 fold |
| NC(=O)C[C@H](NC(=O)C1(NC(=O)[C@H](Cc2ccc(OP(=O)(O)O)cc2)NC(=O)CCC2CCCCC2)CCCCC1)C(N)=O [Compound 12] | 34.7 nM | -10.2 ± 0.1 kcal/mol | -10.0 ± 0.5 kcal/mol | -0.2 ± 0.1 kcal/mol | about two-fold more potent |  |
